Experiments:
[1] = molecular target: T1, Testis-specific serine/threonine-protein kinase 1 (Homo sapiens) (UniProt Q9BXA7); experiment: Inhibition of human recombinant TSSK1 at 500 nM related to control ULK1
T1 sequence (whole entry): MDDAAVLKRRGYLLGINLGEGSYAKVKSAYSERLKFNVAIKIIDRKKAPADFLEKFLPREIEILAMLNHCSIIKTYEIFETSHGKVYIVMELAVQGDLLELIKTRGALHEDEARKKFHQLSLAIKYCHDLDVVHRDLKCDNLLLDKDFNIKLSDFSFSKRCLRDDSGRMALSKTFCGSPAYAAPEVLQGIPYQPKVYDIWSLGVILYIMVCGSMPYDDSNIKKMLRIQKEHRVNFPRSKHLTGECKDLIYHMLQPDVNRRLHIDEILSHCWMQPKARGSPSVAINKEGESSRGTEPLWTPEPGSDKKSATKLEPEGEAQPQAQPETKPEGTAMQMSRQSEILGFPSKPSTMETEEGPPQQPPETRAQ

[2] = molecular target: T2, MAP/microtubule affinity-regulating kinase 4 (Homo sapiens) (UniProt Q96L34); experiment: Inhibition of human recombinant MARK4 at 500 nM in presence of ATP by radiometric assay relative to control
T2 sequence (whole entry): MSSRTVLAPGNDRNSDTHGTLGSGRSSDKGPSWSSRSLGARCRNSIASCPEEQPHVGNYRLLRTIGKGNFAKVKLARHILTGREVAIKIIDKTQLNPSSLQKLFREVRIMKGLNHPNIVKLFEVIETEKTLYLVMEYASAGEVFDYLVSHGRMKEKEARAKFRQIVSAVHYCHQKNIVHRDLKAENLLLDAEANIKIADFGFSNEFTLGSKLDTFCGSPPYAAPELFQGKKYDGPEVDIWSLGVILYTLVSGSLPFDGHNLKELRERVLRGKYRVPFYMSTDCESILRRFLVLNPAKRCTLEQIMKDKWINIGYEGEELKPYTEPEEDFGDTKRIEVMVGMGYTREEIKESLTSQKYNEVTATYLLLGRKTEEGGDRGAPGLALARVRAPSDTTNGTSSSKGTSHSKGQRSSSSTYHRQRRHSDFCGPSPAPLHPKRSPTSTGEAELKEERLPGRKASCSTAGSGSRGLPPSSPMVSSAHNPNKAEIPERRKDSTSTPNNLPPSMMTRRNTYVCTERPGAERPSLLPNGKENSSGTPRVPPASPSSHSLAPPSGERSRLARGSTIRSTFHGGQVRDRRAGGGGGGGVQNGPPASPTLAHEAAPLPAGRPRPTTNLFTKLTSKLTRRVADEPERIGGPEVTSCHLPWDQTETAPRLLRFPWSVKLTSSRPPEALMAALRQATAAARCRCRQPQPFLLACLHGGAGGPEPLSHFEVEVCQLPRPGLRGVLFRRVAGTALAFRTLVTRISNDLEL

[3] = molecular target: Insulin receptor-related protein (Homo sapiens) (UniProt P14616); experiment: Inhibition of human recombinant IRR at 500 nM related to control ULK1
[4] = molecular target: Activin receptor type-2A (Homo sapiens) (UniProt P27037); experiment: Inhibition of human recombinant ACTR2 at 500 nM related to control ULK1
[5] = molecular target: Dual specificity protein kinase CLK3 (Homo sapiens) (UniProt P49761); experiment: Inhibition of human recombinant CLK3 at 15 nM related to control ULK1
[6] = molecular target: T3, Mitogen-activated protein kinase kinase kinase 7 (Homo sapiens) (UniProt O43318); experiment: Inhibition of human recombinant TAK1 at 15 nM related to control ULK1
T3 sequence (whole entry): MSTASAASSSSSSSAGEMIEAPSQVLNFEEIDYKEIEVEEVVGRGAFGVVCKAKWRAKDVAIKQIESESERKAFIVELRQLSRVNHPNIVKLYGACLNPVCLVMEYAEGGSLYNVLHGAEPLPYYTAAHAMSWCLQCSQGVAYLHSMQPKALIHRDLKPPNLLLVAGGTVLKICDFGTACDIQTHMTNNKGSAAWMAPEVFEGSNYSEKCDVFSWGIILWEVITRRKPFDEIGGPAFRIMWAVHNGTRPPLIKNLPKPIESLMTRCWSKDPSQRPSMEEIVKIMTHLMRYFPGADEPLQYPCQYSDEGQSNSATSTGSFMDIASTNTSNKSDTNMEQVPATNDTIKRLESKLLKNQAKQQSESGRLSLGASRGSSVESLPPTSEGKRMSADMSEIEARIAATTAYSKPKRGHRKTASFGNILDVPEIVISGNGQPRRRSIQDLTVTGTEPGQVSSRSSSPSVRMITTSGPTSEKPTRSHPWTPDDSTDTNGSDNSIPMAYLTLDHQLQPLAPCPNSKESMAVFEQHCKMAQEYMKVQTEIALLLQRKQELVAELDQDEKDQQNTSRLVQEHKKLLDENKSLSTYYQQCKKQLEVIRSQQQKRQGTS

[7] = molecular target: Death-associated protein kinase 2 (Homo sapiens) (UniProt Q9UIK4); experiment: Inhibition of human recombinant DAPK2 at 15 nM in presence of ATP by radiometric assay relative to control
[8] = molecular target: Ribosomal protein S6 kinase alpha-6 (Homo sapiens) (UniProt Q9UK32); experiment: Inhibition of human recombinant RSK4 at 15 nM in presence of ATP by radiometric assay relative to control
[9] = molecular target: Aurora kinase B (Homo sapiens) (UniProt Q96GD4); experiment: Inhibition of human recombinant AurB at 40 nM related to control ULK1
Outline: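 Radiometric activity assays in a panel of 327 human recombinant kinases, each run in duplicate at one inhibitor concentration. Activity remaining is expressed as percent of vehicle control, and percent inhibition is calculated as 100% minus percent activity remaining.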

[10] = molecular target: Tyrosine-protein kinase JAK2 (Homo sapiens) (UniProt O60674); experiment: Inhibition of human recombinant JAK2 at 40 nM related to control ULK1
[11] = molecular target: Epidermal growth factor receptor (Homo sapiens) (UniProt P00533); experiment: Inhibition of human recombinant EGFR at 40 nM in presence of ATP by radiometric assay relative to control
[12] = molecular target: T4, Serine/threonine-protein kinase Sgk2 (Homo sapiens) (UniProt Q9HBY8); experiment: Inhibition of human recombinant SGK2 at 40 nM related to control ULK1
T4 sequence (whole entry): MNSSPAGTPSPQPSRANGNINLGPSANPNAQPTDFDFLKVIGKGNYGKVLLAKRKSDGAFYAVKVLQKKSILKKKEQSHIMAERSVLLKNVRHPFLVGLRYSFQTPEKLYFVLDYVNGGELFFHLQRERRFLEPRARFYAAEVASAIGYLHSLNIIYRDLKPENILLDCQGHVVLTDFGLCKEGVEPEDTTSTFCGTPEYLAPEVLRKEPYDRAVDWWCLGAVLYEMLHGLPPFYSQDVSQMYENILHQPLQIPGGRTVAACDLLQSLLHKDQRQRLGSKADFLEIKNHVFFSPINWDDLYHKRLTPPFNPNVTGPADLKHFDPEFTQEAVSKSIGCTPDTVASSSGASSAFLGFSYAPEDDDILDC

Question: How did the fold change (FC) [1] turn out when `CNC(=O)c1ccccc1Oc1nc(Nc2cc(OC)c(OC)c(OC)c2)ncc1Br` was run?
Answer: Its fold change (FC) is 0.

Question: And the inhibition [2]?
Answer: The inhibition was 58%.

Question: What about the fold change (FC) [3] of the same molecule?
Answer: The fold change (FC) was 0.12.

Question: And the fold change (FC) [4]?
Answer: Its fold change (FC) is 0.04.

Question: `CC(C)[C@H](NC(=O)c1cc(-c2cnn3cc(-c4ccc(OCCN5CCCCC5)cc4)cnc23)cs1)C(F)(F)F` was tested. Which fold change (FC) [5] did it give?
Answer: Its fold change (FC) is 0.01.

Question: What about the fold change (FC) [6] of the same molecule?
Answer: The fold change (FC) was 0.01.

Question: What about the inhibition [7] of the same molecule?
Answer: The inhibition was 6%.

Question: And the inhibition [8]?
Answer: Its inhibition is 0%.

Question: With `O=C(N[C@@H](C1CC1)C(F)(F)F)c1cc(-c2cnn3cc(-c4ccc(F)cc4)cnc23)cs1` as the molecule, how does the fold change (FC) [9] read?
Answer: Its fold change (FC) is 0.67.

Question: And the fold change (FC) [10]?
Answer: The fold change (FC) was 0.

Question: What about the inhibition [11] of the same molecule?
Answer: The inhibition was 0%.

Question: What about the fold change (FC) [12] of the same molecule?
Answer: Its fold change (FC) is 0.16.
